Data as given in ChEMBL document CHEMBL4043282, “Discovery of the First Potent, Selective, and Orally Bioavailable Signal Peptide Peptidase-Like 2a (SPPL2a) Inhibitor Displaying Pronounced Immunomodulatory Effects In Vivo” (J Med Chem, 2018).
≈ marks a conversion by molar mass, not a printed value. Calls of active or inactive are those of the source. The rule behind the calls is not given here.

Assays:
[1] = Inhibition of human gamma-secretase expressed in HEK293 cells using Notch1-VP16-Gal4 as substrate after 24 hrs by Bright-Glo luciferase reporter gene assay; type: cell-based; settings: HEK293, 24 h
Summary of the method: (§1)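 HEK293 cells transiently transfected with human SPPL2a, VP16-TNFα(aa1-76)-NTF substrate and Gal4-luciferase reporter (SPPL2a), or human Notch1-VP16-Gal4 plus Gal4-luciferase reporter relying on endogenous γ-secretase.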

[2] = target: T1, Signal peptide peptidase-like 2A (Homo sapiens, UniProt Q8TCT8); assay: Inhibition of human SPPL2a expressed in HEK293 cells using GAL4-VP16 fusedTNFalpha (1 to 76)-NTF as substrate after 24 hrs by Bright-Glo luciferase reporter gene assay; type: cell-based; summary of the method: as §1
T1 sequence (Q8TCT8 whole entry): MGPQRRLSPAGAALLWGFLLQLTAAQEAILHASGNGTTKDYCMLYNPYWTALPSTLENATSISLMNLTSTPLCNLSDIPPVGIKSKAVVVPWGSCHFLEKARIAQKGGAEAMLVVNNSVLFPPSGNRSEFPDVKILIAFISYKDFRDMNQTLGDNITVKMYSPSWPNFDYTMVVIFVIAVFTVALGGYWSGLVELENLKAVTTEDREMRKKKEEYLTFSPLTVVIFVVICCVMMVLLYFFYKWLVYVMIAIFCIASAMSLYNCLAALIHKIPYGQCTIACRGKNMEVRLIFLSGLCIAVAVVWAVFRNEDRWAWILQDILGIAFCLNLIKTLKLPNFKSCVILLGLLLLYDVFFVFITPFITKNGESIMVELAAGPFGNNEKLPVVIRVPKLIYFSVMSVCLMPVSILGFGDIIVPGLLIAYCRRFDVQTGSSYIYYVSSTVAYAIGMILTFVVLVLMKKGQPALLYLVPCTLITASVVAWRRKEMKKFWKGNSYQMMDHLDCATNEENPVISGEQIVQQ

[3] = Selectivity ratio of IC50 for human gamma-secretase expressed in HEK293 cells to IC50 for human SPPL2a expressed in HEK293 cells
Summary of the method: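 HEK293 transiently transfected: SPPL2a arm with human SPPL2a, VP16-TNFα(aa1-76)-NTF and Gal4-luciferase; γ-secretase arm with human Notch1-VP16-Gal4 plus reporter (endogenous γ-secretase). Compound added 3 h after plating, 10 μM–0.3 nM final, triplicate, 24 h at 37 °C; luminescence read. IC50 from concentration vs normalised luminescence; ratio of the two IC50s.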

[4] = Octanol-buffer partition coefficient, log P of the compound by LC/MS/MS based shake flask method; type: physicochemical
Rattus norvegicus [5] = assay: Dose normalized AUC in Sprague-Dawley rat at 3 mg/kg, po by LC/MS/MS analysis; type: ADME, organism-based; settings: in vivo
Summary of the method: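 Female Sprague−Dawley rats catheterized (femoral artery/vein); cassette oral dosing 3 mg/kg per compound as aqueous Tween 80/CMC-Na suspension (0.5/0.5/99), 48 h after iv dose; arterial blood sampled over time into EDTA tubes; LC-MS/MS with QC acceptance 70−130%; noncompartmental PK.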

[6] = Clearance in Sprague-Dawley rat at 1 mg/kg, iv by LC/MS/MS analysis; type: ADME, organism-based; settings: in vivo
Summary of the method: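 Female Sprague−Dawley rats with femoral artery and vein catheters implanted 96−120 h beforehand; cassette dosing iv 1 mg/kg per compound in NMP/PEG200 (30:70); arterial blood into EDTA tubes at several times, frozen; LC-MS/MS vs standard curve with QCs within 70−130%; noncompartmental analysis.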

[7] = target: T2, Signal peptide peptidase-like 2A (Mus musculus, UniProt Q9JJF9); assay: Inhibition of mouse SPPL2a in A20 cells assessed as CD74/p8 accumulation by flow cytometry; type: cell-based
T2 sequence (Q9JJF9 whole entry): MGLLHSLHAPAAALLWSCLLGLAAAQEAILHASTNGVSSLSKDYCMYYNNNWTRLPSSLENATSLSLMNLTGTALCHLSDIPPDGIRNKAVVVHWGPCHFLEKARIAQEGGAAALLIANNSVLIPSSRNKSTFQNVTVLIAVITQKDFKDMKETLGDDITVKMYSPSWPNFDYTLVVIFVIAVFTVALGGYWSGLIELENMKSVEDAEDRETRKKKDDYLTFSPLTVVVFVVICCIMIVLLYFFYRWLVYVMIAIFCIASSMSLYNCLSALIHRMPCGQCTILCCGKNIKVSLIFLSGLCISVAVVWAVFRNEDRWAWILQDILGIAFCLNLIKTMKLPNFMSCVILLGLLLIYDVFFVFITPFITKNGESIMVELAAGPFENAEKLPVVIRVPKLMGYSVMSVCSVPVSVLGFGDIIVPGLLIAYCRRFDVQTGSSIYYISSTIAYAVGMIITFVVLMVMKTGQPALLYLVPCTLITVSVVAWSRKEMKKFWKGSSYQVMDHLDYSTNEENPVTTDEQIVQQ

[8] = Oral bioavailability in Sprague-Dawley rat at 1 mg/kg by LC/MS/MS analysis; type: ADME, organism-based; settings: in vivo
[9] = Equilibrium solubility of the compound at pH 6.8 after 24 hrs by saturation shake flask based UV-HPLC method; type: physicochemical; settings: buffer
[10] = target: T2, Signal peptide peptidase-like 2A; assay: Inhibition of SPPL2a in mouse whole blood assessed as increase in CD74/p8 accumulation after 5.5 hrs by Western bot method
Summary of the method: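 Mouse whole blood (200 μL) with compound from 20× stock, 0.5% DMSO final, 5.5 h at 37 °C, 5% CO2 with rotation. RBC lysis, washes, lysis in Tris pH 6.8/Triton/deoxycholate buffer; Western blot with rat anti-mouse CD74 (In-1); p8 band intensity normalized to CD74 full-length/β-actin for dose response.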

[11] = Clearance in Balb/c mouse at 5 mg/kg, iv by LC/MS/MS analysis; type: ADME, organism-based; settings: in vivo
Rattus norvegicus [12] = assay: Dose normalized AUC in Wistar rat at 10 mg/kg, po bid by LC/MS/MS analysis; type: ADME, organism-based; settings: in vivo
Mus musculus [13] = assay: In vivo inhibition of SPPL2a in mouse assessed as increase in CD74/p8 accumulation in splenocytes at 10 to 100 mg/kg, po administered as single dose measured after 4 hrs by Western blot method; type: functional, organism-based
Mus musculus [14] = assay: In vivo inhibition of SPPL2a in mouse assessed as increase in CD74/p8 accumulation in splenocytes at 100 mg/kg, po administered as single dose measured after 4 hrs by Western blot method; type: functional, organism-based
Mus musculus [15] = assay: In vivo inhibition of mouse gamma-secretase assessed as effect on Hes1 mRNA level in thymus at 100 mg/kg, po administered as single dose by RT-PCR method; type: organism-based
Summary of the method: (§2)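 Thymus and jejunum excised into RNALater, 4 °C overnight, washed, frozen at −80 °C; total RNA from 10 mg tissue by MagNA Pure LC; Hes1 measured by TaqMan real-time PCR; significance by two-tailed heteroscedastic Student's t-test.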

Mus musculus [16] = assay: In vivo inhibition of mouse gamma-secretase assessed as effect on Hes1 mRNA level in jejunum at 100 mg/kg, po administered as single dose by RT-PCR method; type: organism-based; summary of the method: as §2
[17] = Inhibition of human SPP expressed in human U2OS cells using EGFP-labeled EnvSigSeq-SEAP as substrate after 24 hrs by Hoechst staining based high content imaging assay; type: cell-based
Summary of the method: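 Stable U-2 OS lines expressing human SPPL2a, SPPL2b or SPP constitutively (mouse SPPL2a line analogous, mouse TNFα(aa1-77)-NTF-EGFP-NLS) with doxycycline-inducible EGFP substrate. 3000 cells/well, 3−4 h, then 11-point inhibitor 100 μM to 1 nM, 0.9% DMSO, 5 μg/mL doxycycline, 24 h 37 °C. PFA fixed, Hoechst nuclei; nuclear minus cytoplasmic EGFP intensity; inhibition vs 0.5 μM reference and DMSO; IC50 by nonlinear regression.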

For `C[C@H](CC(=O)Nc1cc(F)cc(F)c1)C(=O)N[C@@H]1C(=O)N2CCCN2Cc2ccccc21`, the IC50 [1] was 17 nM, the IC50 [2] was 5 nM and the “Ratio IC50” value [3] was 3.
For `C[C@H](CC(=O)Nc1ccccc1C(F)(F)F)C(=O)N[C@@H]1C(=O)N2CCCN2Cc2ccccc21`, the IC50 [1] was > 10000 nM, the IC50 [2] was 2850 nM and the “Ratio IC50” value [3] was >3.
Work on `Cc1ncc(F)cc1NC(=O)C[C@@H](C)C(=O)N[C@@H]1C(=O)N2CCCN2Cc2c(F)cccc21` yielded a logP [4] of 2.1, an AUC/dose (Rattus norvegicus [5]) of 1522 nM·h and an IC50 [1] of 7800 nM. For the same compound, the IC50 [2] was 76 nM, the clearance [6] was 15 mL/min/kg and the IC50 [7] was 121 nM. The bioavailability [8] was 54% and the solubility thermodynamic at 24 h [9] was 257 µM (≈ 118 µg/mL).
In the case of `CC(C)C[C@H](NC(=O)OCc1ccccc1)C(=O)N[C@@H](CC(C)C)C(=O)NCC(=O)CNC(=O)[C@H](CC(C)C)NC(=O)[C@H](CC(C)C)NC(=O)OCc1ccccc1`, the IC50 [1] is reported as > 10000 nM, the IC50 [2] is reported as 6 nM and the “Ratio IC50” value [3] is reported as >1666.
With `Cc1ncc(F)cc1NC(=O)C[C@@H](C)C(=O)N[C@@H]1C(=O)N2CCCN2Cc2ccccc21` the IC50 [10] was 50 nM, the logP [4] was 1.7 and the AUC/dose (Rattus norvegicus [5]) was 157 nM·h. For the same compound, the IC50 [1] was 8200 nM, the IC50 [2] was 44 nM and the clearance [6] was 34 mL/min/kg. For the same compound, the clearance [11] was 32 mL/min/kg, the IC50 [7] was 97 nM and the bioavailability [8] was 100%. The solubility thermodynamic at 24 h [9] was > 1000 µM.
For `Cc1cccc(NC(=O)C[C@@H](C)C(=O)N[C@@H]2C(=O)N3CCCN3Cc3ccccc32)c1`, the IC50 [1] was 610 nM, the IC50 [2] was 70 nM and the “Ratio IC50” value [3] was 9.
For `C[C@H](NC(=O)[C@@H](O)c1cc(F)cc(F)c1)C(=O)N[C@@H]1C(=O)N(C)c2ccccc2-c2ccccc21`, the AUC/dose (Rattus norvegicus [12]) was 63 nM·h, the Activity (Mus musculus [13]) was “Active” and the Activity (Mus musculus [14]) was “Active”. For the same compound, the Activity (Mus musculus [15]) was “Toxic”, the IC50 [1] was < 0.3 nM and the IC50 [2] was 10 nM. For the same compound, the Activity (Mus musculus [16]) was “Toxic”, the IC50 [17] was 50 nM and the “Ratio IC50” value [3] was <1.
For `Cc1ccc(NC(=O)C[C@@H](C)C(=O)N[C@@H]2C(=O)N3CCCN3Cc3ccccc32)cc1`, the IC50 [1] was 27 nM.
With `Cc1ncc(F)cc1NC(=O)C[C@H](C(=O)N[C@@H]1C(=O)N2CCCN2C(=O)c2ccccc21)C1CC1` the logP [4] was 1.6, the IC50 [1] was > 10000 nM and the IC50 [7] was 496 nM.
In the case of `Cc1ncccc1NC(=O)C[C@@H](C)C(=O)N[C@@H]1C(=O)N2CCCN2Cc2ccccc21`, the IC50 [1] is reported as > 10000 nM, the IC50 [2] is reported as 1020 nM and the solubility thermodynamic at 24 h [9] is reported as > 1000 µM.
For `Cc1ncc(F)cc1NC(=O)C[C@@H](C)C(=O)N[C@@H]1C(=O)N2CCCN2C(=O)c2ccccc21`, the logP [4] was 0.9 and the IC50 [1] was > 10000 nM.
